Experimental data taken from ChEMBL document CHEMBL1268815, “Modulating the development of E. coli biofilms with 2-aminoimidazoles” (Bioorg Med Chem Lett, 2010).

Legend:
Escherichia coli K-12 [1] = assay: Effect on Escherichia coli K-12 ER2738 biofilm formation at 400 uM after 24 hrs by crystal violet reporter assay relative to control; assay type: functional; conditions: ER2738, 24 h
Procedure, shortened: (§1)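 Initial single-concentration screen for effect on biofilm development. Bacteria were incubated statically with or without compound for 24 h. Medium and planktonic cells were removed and wells were water-washed. Attached biofilm was stained with crystal violet, washed, and the stain was solubilized in ethanol and read at A540. Results were expressed relative to untreated control as means of three experiments.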

Acinetobacter baumannii = assay: Effect on Acinetobacter baumannii biofilm formation at 400 uM after 24 hrs by crystal violet reporter assay relative to control; assay type: functional; conditions: read-out: INH; procedure, shortened: as §1
[2] = Toxicity in sheep RBC assessed as induction of hemolysis; assay type: cell-based, Ovis aries; conditions: erythrocyte
Escherichia coli K-12 [3] = assay: Dispersion of preformed Escherichia coli K-12 ER2738 biofilm by crystal violet reporter assay relative to control
Escherichia coli K-12 [4] = assay: Effect on Escherichia coli K-12 ER2738 biofilm formation by crystal violet reporter assay relative to control; assay type: functional, organism-based
Procedure, shortened: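 E. coli biofilm development was measured under static conditions by crystal violet reporter assay. Cultures were grown with or without compound for 24 h, then planktonic cells and medium were removed and wells were water-washed. Biofilm was stained with crystal violet, and the retained dye was ethanol-solubilized and quantified at A540 against untreated control.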

SMILES	inhibition at 400 µM (Escherichia coli K-12 [1])	inhibition at 400 µM (Acinetobacter baumannii)	also measured
Nc1nc(CCCc2cn(CC(=O)NC3CCCC3)nn2)c[nH]1	-47.8%	15.9%	
Cl.Nc1nc(CCCc2cn(CC(=O)NCc3ccccc3)nn2)c[nH]1		19.5%	Activity [2]: > 800 µM
COc1ccc(CCNC(=O)Cn2cc(CCCc3c[nH]c(N)n3)nn2)cc1.Cl		8.5%	Activity [2]: > 800 µM
CCCCCCNC(=O)Cn1cc(CCCc2c[nH]c(N)n2)nn1	-30.3%	31.4%	
CC(C)NC(=O)Cn1cc(CCCc2c[nH]c(N)n2)nn1	-127%	13.6%	
Nc1nc(CCCc2cn(CC(=O)N3CCOCC3)nn2)c[nH]1	-183%	30.3%	
CCCCCCCCNC(=O)Cn1cc(CCCCCc2c[nH]c(N)n2)nn1.Cl			EC50 (Escherichia coli K-12 [3]): Not Active; Activity [2]: 675 µM; IC50 (Escherichia coli K-12 [4]): 13 µM
Nc1nc(CCCc2cn(CC(=O)NCCCc3ccccc3)nn2)c[nH]1	-176%	23.2%	
Nc1nc(CCCc2cn(CC(=O)NC3CCCCC3)nn2)c[nH]1	-169%		
Nc1nc(CCCc2cn(CC(=O)NCCc3ccccc3)nn2)c[nH]1	-41.8%	20.8%	
Nc1nc(CCCc2cn(CC(=O)N3CCCC3)nn2)c[nH]1	2.6%	6.2%	
COc1ccc(CNC(=O)Cn2cc(CCCc3c[nH]c(N)n3)nn2)cc1	-19.9%	17.5%	
CCCCCCCCCCCCCCNC(=O)Cn1cc(CCCc2c[nH]c(N)n2)nn1	57.8%	36.4%	
CCCCCCCCCCNC(=O)Cn1cc(CCCc2c[nH]c(N)n2)nn1.Cl	90.8%	28.3%	EC50 (Escherichia coli K-12 [3]; Escherichia coli, ER2738, read-out: EC50): 120 µM; Activity [2]: 487 µM; IC50 (Escherichia coli K-12 [4]): 36.9 µM
COc1ccc(NC(=O)Cn2cc(CCCc3c[nH]c(N)n3)nn2)cc1	-169%		
CCCCCCCCCCNC(=O)Cn1cc(CCCCCc2c[nH]c(N)n2)nn1	58.9%		
Nc1nc(CCCc2cn(CC(=O)Nc3ccccc3)nn2)c[nH]1	-142%	23%	
CC(C)(C)NC(=O)Cn1cc(CCCc2c[nH]c(N)n2)nn1	17.6%	21.2%	
Nc1nc(CCCCCc2cn(CC(=O)Nc3ccccc3)nn2)c[nH]1	-143%		
Nc1nc(CCCCCc2cn(CC(=O)NCCc3ccccc3)nn2)c[nH]1	-174%		
